Measured values as given in ChEMBL document CHEMBL3875163, “Novel urea and bis-urea primaquine derivatives with hydroxyphenyl or halogenphenyl substituents: Synthesis and biological evaluation” (Eur J Med Chem, 2016).
Values after ≈ are worked out from the molar mass of the structure shown.

Experiments:
[1] = Growth inhibition of human MCF7 cells after 72 hrs by MTT assay; type: functional, cell-based; settings: MCF7, 72 h
Summary of the method: (§1)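 Modified NCI DTP protocol: cells in DMEM with 10% FBS, 2 mM glutamine, antibiotics, 37 °C, 5% CO2; seeded 1 × 10^4 to 3 × 10^4 cells/ml on day 0, exposed to five 10-fold dilutions (10^-8 to 10^-4 M) for 72 h; solvent control. MTT read-out; quadruplicate points in three experiments; IC50 by linear regression of growth percentages bracketing 50%.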

[2] = Antioxidant activity assessed as DPPH radical scavenging activity at 100 uM after 60 mins relative to control; type: functional
Summary of the method: (§2)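 Compound in DMSO added to DPPH in absolute ethanol, 0.1 mM final; absorbance at 517 nm after 20 and 60 min at room temperature. At least triplicate.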

[3] = Growth inhibition of human HeLa cells after 72 hrs by MTT assay; type: functional, cell-based
[4] = Antioxidant activity assessed as inhibition of AAPH-induced linoleic acid lipid peroxidation at 1 x 10^-4 M by UV-absorbance method relative to control; type: functional
Summary of the method: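 Linoleic acid peroxidation: 16 mM sodium linoleate dispersion in 0.05 M phosphate buffer pH 7.4 at 37 °C under air, initiated by AAPH (40 mM solution); compound at 1 × 10^-4 M; oxidation followed at 234 nm. At least triplicate.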

[5] = test system: Glycine max; experiment: Inhibition of soybean LOX assessed as reduction in conversion of sodium linoleate to 13-hydroperoxylinoleic acid at 1 x 10^-4 M relative to control
Summary of the method: (§3)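 Soybean lipoxygenase incubated at room temperature with sodium linoleate (0.1 mM) and test compound (DMSO stocks); formation of 13-hydroperoxylinoleic acid read at 234 nm. Single-point screening at 1 × 10^-4 M; IC50 from several concentrations. At least triplicate.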

[6] = Growth inhibition of human SW620 cells after 72 hrs by MTT assay; type: functional, cell-based; settings: SW-620, 72 h; summary of the method: as §1
[7] = Growth inhibition of human Molt4/C8 cells after 72 hrs by MTT assay; type: functional, cell-based; settings: MOLT-4, 72 h
[8] = Growth inhibition of human CEM cells after 72 hrs by MTT assay; type: functional, cell-based; settings: CCRF-CEM
[9] = Growth inhibition of mouse L1210 cells after 72 hrs by MTT assay; type: functional, cell-based; settings: L1210, 72 h
[10] = Growth inhibition of human NCI-H460 cells after 72 hrs by MTT assay; type: functional, cell-based; settings: NCI-H460, 72 h; summary of the method: as §1
[11] = Growth inhibition of human MIAPaCa2 cells after 72 hrs by MTT assay; type: functional, cell-based; settings: MIA PaCa-2, 72 h
[12] = Antioxidant activity assessed as DPPH radical scavenging activity at 100 uM after 20 mins relative to control; type: functional; summary of the method: as §2
[13] = Inhibition of soybean LOX assessed as reduction in conversion of sodium linoleate to 13-hydroperoxylinoleic acid; parameters: species or system Glycine max; summary of the method: as §3
[14] = test system: Staphylococcus aureus; experiment: Antibacterial activity against methicillin resistant Staphylococcus aureus MFBF 10679 after 18 hrs by serial microdilution broth assay; type: functional; settings: MFBF 10679, 18 h
Summary of the method: (§4)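 EUCAST-based broth microdilution in Mueller-Hinton broth. Glycerol stock cultures grown in trypticase soy broth 18 h at 37 °C; inoculum in PBS pH 7.4 at 0.5 McFarland, diluted 1:10 in broth. Compounds from DMSO stocks, 1000 to 0.78125 µg/ml; 18 h aerobic, 35 °C, dark. TTC 0.5 mg/ml added, 3 h, then HCl/isopropanol, A490. MIC = lowest concentration giving 50% inhibition vs untreated; duplicates, averaged.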

[15] = test system: Staphylococcus aureus; experiment: Antibacterial activity against methicillin resistant Staphylococcus aureus MFBF 10682 after 18 hrs by serial microdilution broth assay; type: functional; settings: MFBF 10682, 18 h; summary of the method: as §4
[16] = test system: Pseudomonas aeruginosa; experiment: Antibacterial activity against Pseudomonas aeruginosa ATCC 9027 after 18 hrs by serial microdilution broth assay; type: functional; settings: ATCC 9027, 18 h; summary of the method: as §4
[17] = test system: Escherichia coli; experiment: Antibacterial activity against Escherichia coli ATCC 10535 after 18 hrs by serial microdilution broth assay; type: functional; settings: ATCC 10535, 18 h
Summary of the method: (§5)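 Broth microdilution MIC per EUCAST for aerobic bacteria in Mueller-Hinton broth, serial dilution 1000 to 0.78125 µg/ml from 10 mg/ml DMSO stocks. Inoculum from trypticase soy broth cultures (18 h, 37 °C), set to 0.5 McFarland in PBS pH 7.4, diluted 1:10. 18 h aerobic incubation at 35 °C in dark, then TTC 0.5 mg/ml for 3 h, HCl-isopropanol, A490. MIC = lowest concentration giving 50% inhibition versus untreated; duplicates.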

[18] = test system: Staphylococcus aureus; experiment: Antibacterial activity against methicillin sensitive Staphylococcus aureus ATCC 25923 after 18 hrs by serial microdilution broth assay; type: functional; settings: ATCC 25923, 18 h; summary of the method: as §4
[19] = test system: Pseudomonas aeruginosa; experiment: Antibacterial activity against Pseudomonas aeruginosa ATCC 27853 after 18 hrs by serial microdilution broth assay; type: functional; settings: ATCC 27853, 18 h; summary of the method: as §5
[20] = test system: Enterococcus faecalis; experiment: Antibacterial activity against vancomycin resistant Enterococcus faecalis MFBF 11419 after 18 hrs by serial microdilution broth assay; type: functional; settings: MFBF 11419, 18 h; summary of the method: as §4
[21] = test system: Staphylococcus aureus; experiment: Antibacterial activity against Staphylococcus aureus ATCC 6538 after 18 hrs by serial microdilution broth assay; type: functional; settings: ATCC 6538, 18 h; summary of the method: as §5
[22] = test system: Bacillus spizizenii; experiment: Antibacterial activity against Bacillus subtilis ATCC 6633 after 18 hrs by serial microdilution broth assay; type: functional; settings: ATCC 6633, 18 h; summary of the method: as §5
[23] = test system: Enterococcus faecalis; experiment: Antibacterial activity against vancomycin susceptible Enterococcus faecalis ATCC 29212 after 18 hrs by serial microdilution broth assay; type: functional; settings: ATCC 29212, 18 h; summary of the method: as §5
[24] = test system: Bacillus pumilus; experiment: Antibacterial activity against Bacillus pumilus NCTC 8241 after 18 hrs by serial microdilution broth assay; type: functional; settings: NCTC 8241, 18 h; summary of the method: as §5
[25] = test system: Candida albicans; experiment: Antifungal activity against Candida albicans ATCC 90028 after 18 hrs by serial microdilution broth assay; type: functional; settings: ATCC 90028, 18 h
Summary of the method: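 Yeast microdilution in RPMI 1640 with glutamine plus 2% glucose, 1000 to 0.78125 µg/ml from 10 mg/ml DMSO stocks. Growth read with XTT (10 mg/ml) mixed 7:1 with menadione (1 mg/ml in acetone), absorbance at 540 nm. MIC taken as lowest concentration giving 50% growth inhibition versus untreated cells; tests in duplicate.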

[26] = test system: Bacillus cereus; experiment: Antibacterial activity against Bacillus cereus ATCC 11778 after 18 hrs by serial microdilution broth assay; type: functional; settings: ATCC 11778, 18 h; summary of the method: as §5
[27] = test system: Pseudomonas aeruginosa; experiment: Antibacterial activity against multi-drug resistant Pseudomonas aeruginosa MFBF after 18 hrs by serial microdilution broth assay; type: functional; summary of the method: as §4
[28] = test system: Staphylococcus aureus; experiment: Antibacterial activity against methicillin sensitive Staphylococcus aureus ATCC 25213 after 18 hrs by serial microdilution broth assay; type: functional; settings: ATCC 25213, 18 h; summary of the method: as §5

In the case of COc1cc(NC(C)CCCNC(=O)Nc2cccc(F)c2)c2ncccc2c1 (centres undefined), the IC50 [1] is reported as 18 µM, the Activity [2] is reported as 26% and the IC50 [3] is reported as 18 µM. It also gave an inhibition [4] of 74.3%, an inhibition [5] of 44.6% and an IC50 [6] of 27 µM. For the same compound, the IC50 [7] was 23 µM, the IC50 [8] was 21 µM and the IC50 [9] was 19 µM. It also gave an IC50 [10] of 24 µM and an IC50 [11] of 22 µM.

For COc1cc(NC(C)CCCNC(=O)NNC(=O)Nc2ccc(O)cc2)c2ncccc2c1 (centres undefined), the IC50 [1] was 2.6 µM, the Activity [12] was 99.3% and the Activity [2] was 100%. It also gave an IC50 [3] of 85 µM, an inhibition [4] of 61.9% and an inhibition [5] of 33.4%. For the same compound, the IC50 [6] was over 100 µM, the IC50 [7] was 104 µM and the IC50 [8] was 111 µM. For the same compound, the IC50 [9] was 95 µM, the IC50 [10] was over 100 µM and the IC50 [11] was 142 µM.

COc1cc(NC(C)CCCNC(=O)NNC(=O)Nc2cccc(Cl)c2)c2ncccc2c1 (centres undefined) gave an IC50 [1] of 0.22 µM, an Activity [12] of 97.9% and an Activity [2] of 95.1%. For the same compound, the IC50 [3] was 44 µM, the inhibition [4] was 70.8% and the inhibition [5] was 48.4%. It also gave an IC50 [6] of 25 µM, an IC50 [7] of 93 µM and an IC50 [8] of 81 µM. For the same compound, the IC50 [9] was 27 µM, the IC50 [10] was 32 µM and the IC50 [11] was 74 µM.

Compound CC(Cc1ccc(O)c(O)c1)C(C)Cc1ccc(O)c(O)c1 (centres undefined) [NORDIHYDROGUAIARETIC ACID] has an Activity [12] of 83%, an Activity [2] of 97% and an inhibition [5] of 83%. It also gave an IC50 [13] of 4.5 µM.

Compound Cc1c(C)c2c(c(C)c1O)CCC(C)(C(=O)O)O2 (centres undefined) has an inhibition [4] of 76%.

COc1cc(NC(C)CCCN)c2ncccc2c1 (centres undefined) [PRIMAQUINE] showed an MIC50 [14] of 70 µg/mL (≈ 270 µM), an MIC50 [15] of 60 µg/mL (≈ 231 µM) and an MIC50 [16] of 70 µg/mL (≈ 270 µM). For the same compound, the MIC50 [17] was 65 µg/mL (≈ 251 µM), the MIC50 [18] was 70 µg/mL (≈ 270 µM) and the MIC50 [19] was 65 µg/mL (≈ 251 µM). For the same compound, the MIC50 [20] was over 100 µg/mL, the MIC50 [21] was 70 µg/mL (≈ 270 µM) and the MIC50 [22] was 80 µg/mL (≈ 308 µM). The MIC50 [23] was over 100 µg/mL, the MIC50 [24] was 70 µg/mL (≈ 270 µM) and the MIC50 [25] was 350 µg/mL (≈ 1350 µM). It also gave an MIC50 [26] of 70 µg/mL (≈ 270 µM), an MIC50 [27] of 70 µg/mL (≈ 270 µM) and an MIC50 [28] of 70 µg/mL (≈ 270 µM).

COc1cc(NC(C)CCCNC(=O)Nc2cccc(Cl)c2)c2ncccc2c1 (centres undefined) showed an IC50 [1] of 11 µM, an Activity [2] of 35.7% and an IC50 [3] of 17 µM. It also gave an inhibition [4] of 84.1%, an inhibition [5] of 11.8% and an IC50 [6] of 26 µM. It also gave an IC50 [7] of 21 µM, an IC50 [8] of 22 µM and an IC50 [9] of 17 µM. The IC50 [10] was 37 µM and the IC50 [11] was 21 µM.

COc1cc(NC(C)CCCNC(=O)Nc2ccc(Cl)cc2)c2ncccc2c1 (centres undefined) showed an IC50 [1] of 12 µM, an Activity [12] of 24% and an Activity [2] of 37%. The IC50 [3] was 18 µM, the inhibition [4] was 81.9% and the inhibition [5] was 21.6%. For the same compound, the IC50 [6] was 28 µM, the IC50 [7] was 24 µM and the IC50 [8] was 24 µM. For the same compound, the IC50 [9] was 19 µM, the IC50 [10] was 34 µM and the IC50 [11] was 22 µM.

In the case of COc1cc(NC(C)CCCNC(=O)NNC(=O)Nc2ccc(Br)cc2)c2ncccc2c1 (centres undefined), the IC50 [1] is reported as 0.1 µM, the Activity [12] is reported as 96.9% and the Activity [2] is reported as 99%. It also gave an IC50 [3] of 101 µM, an inhibition [5] of 28% and an IC50 [6] of 17 µM. The IC50 [7] was 209 µM, the IC50 [8] was 110 µM and the IC50 [9] was 51 µM. For the same compound, the IC50 [10] was 27 µM and the IC50 [11] was 231 µM.
